Values after ≈ are worked out from the molar mass of the structure shown. Active and inactive are the calls of the source. The calls are words filed in the database; no cut-off is given here.

For data set [1], the system named is CWR22R. The data set can be described thus: Inhibition of prostate specific antigen expression in human 22Rv1 cells expressing AKR1C3 at 5 to 50 uM incubated for 72 hrs by Western blot analysis. Format: functional, cell-based. The note with it: dose 5-50 µM. The method, boiled down:
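22RV1 cells seeded at 300,000/well in charcoal-stripped serum medium for 24 h, then treated 72 h at 5 or 50 μM in DMSO (≤0.5% v/v). RIPA lysates of 30 μg protein blotted with anti-PSA (1:500, overnight 4 °C) and HRP secondary. β-actin was the loading control. Densitometric PSA/β-actin as fold change; duplicate.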
In general terms: A western blot detects proteins with antibodies after separation by electrophoresis.

For data set [2], the system named is CWR22R. The data set can be described thus: Antiproliferative activity against human 22Rv1 cells expressing AKR1C3 assessed as reduction in cell viability at 40 to 60 uM incubated for 72 hrs in presence of abiraterone by SRB assay relative to either drug alone. Format: functional. The conditions noted are these: dose 40-60 µM. Put shortly:
(§1)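 Co-treatment in 22RV1 cells seeded in charcoal-stripped serum medium. Test compound at 40 or 60 μM was given for 72 h with 10 μM abiraterone or 30 μM enzalutamide, or with no drug. Growth was read by SRB assay and expressed as % T/C (mean OD treated / mean OD control × 100).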
Background: Sulforhodamine B stains cellular protein and so reports cell mass.

Data set [3] is described as follows: Solubility of the compound in PBS at pH 7.4 incubated for 24 hrs by UHPLC analysis. Format: physicochemical. The method, boiled down: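 About 1 mg of solid was shaken in 1 mL of 50 mM PBS pH 7.4 at 25 °C for 24 h, then filtered (0.45 μm). The filtrate was run on C18 UHPLC with a water/methanol gradient in 0.1% TFA, read at 254 and 230 nm. Concentration came from external calibration over 1-200 μM; detection limit 1 μM.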

Data set [4] addresses T1, Aldo-keto reductase family 1 member C3 (Homo sapiens, UniProt P42330).
T1 sequence (P42330 whole entry): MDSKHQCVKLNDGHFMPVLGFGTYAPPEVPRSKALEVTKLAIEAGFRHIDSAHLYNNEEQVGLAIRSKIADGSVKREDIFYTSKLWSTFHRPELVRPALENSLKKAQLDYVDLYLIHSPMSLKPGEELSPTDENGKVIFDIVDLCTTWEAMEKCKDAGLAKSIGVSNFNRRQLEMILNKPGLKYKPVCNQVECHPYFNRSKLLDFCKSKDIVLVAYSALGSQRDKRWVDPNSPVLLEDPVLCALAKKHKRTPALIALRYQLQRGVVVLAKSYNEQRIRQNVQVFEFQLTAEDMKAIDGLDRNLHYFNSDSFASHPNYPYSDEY
The data set can be described thus: Inhibition of recombinant human AKR1C3 transfected in Escherichia coli BL21 (DE) assessed as reduction in NADPH production using S-tetralol as substrate by fluorescence based analysis. Put shortly:
(§2)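 GST-tagged human AKR1C2 or AKR1C3 made in bacteria (IPTG 0.5 mM, 2 h), purified on glutathione sepharose and thrombin-cleaved. Assay in 100 mM phosphate pH 7 with 200 μM NADP+ and 10% EtOH at 37 °C. S-tetralol was 15 μM for AKR1C2 and 160 μM for AKR1C3. NADPH fluorescence read at 340/460 nm. Inhibition from initial velocities versus solvent controls; ≥3 experiments in triplicate.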

The target in data set [5] is T2, Aldo-keto reductase family 1 member C2 (Homo sapiens) (UniProt P52895).
T2 sequence (whole entry): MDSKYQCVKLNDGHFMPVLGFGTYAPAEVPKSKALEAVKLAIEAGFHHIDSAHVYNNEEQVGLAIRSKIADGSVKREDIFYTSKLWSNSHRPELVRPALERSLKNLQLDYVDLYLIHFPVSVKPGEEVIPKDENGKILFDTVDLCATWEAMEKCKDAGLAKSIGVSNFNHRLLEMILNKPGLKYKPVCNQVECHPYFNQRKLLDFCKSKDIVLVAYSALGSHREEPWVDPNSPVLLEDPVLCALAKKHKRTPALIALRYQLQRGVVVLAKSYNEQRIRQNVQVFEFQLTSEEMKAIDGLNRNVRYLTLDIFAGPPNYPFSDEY
The data set can be described thus: Inhibition of recombinant human AKR1C2 transfected in Escherichia coli BL21 (DE) assessed as reduction in NADPH production at 100 uM using S-tetralol as substrate by fluorescence based analysis relative to control. The method, boiled down: as §2

The test system of data set [6] is CWR22R. The data set can be described thus: Antiproliferative activity against human 22Rv1 cells expressing AKR1C3 assessed as reduction in cell viability at 40 to 60 uM incubated for 72 hrs in presence of , enzalutamide by SRB assay relative to either drug alone. Format: functional. The conditions noted are these: dose 40-60 µM. The method, boiled down:
as §1

Data set [7] has as its system CWR22R. The data set can be described thus: Antiproliferative activity against human 22Rv1 cells expressing AKR1C3 assessed as inhibition of cell growth incubated for 72 hrs by SRB assay. The conditions noted are these: 22Rv1, 72 h. It is filed as functional, cell-based. Put shortly: (§3)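 22RV1 cells in RPMI with 10% FCS, 37 °C, 5% CO2. Seeded at 10,000/well in medium with 10% charcoal-stripped serum and left 24 h. Inhibitor dilutions in DMSO added in triplicate for 72 h; DMSO controls at most 1% v/v. Growth read by sulforhodamine B colorimetric assay. IC50 from the mean of three separate experiments.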

The subject of data set [8] is CWR22R. The data set can be described thus: Antiproliferative activity against human 22Rv1 cells expressing AKR1C3 assessed as reduction in cell viability at 100 uM incubated for 72 hrs by SRB assay relative to control. Format: functional. The method, boiled down:
as §3

The nature of data set [9]: Lipophilicity, logD of the compound in n-octanol and phosphate buffer at pH 7.4 incubated for 4 hrs by UV-Vis spectrophotometer based shake flask method. Format: physicochemical. Put shortly:
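Shake-flask logD between n-octanol and 50 mM PBS pH 7.4 (ionic strength 0.15 M, KCl). The phases were pre-saturated for 4 h, then shaken ~20 min with compound and centrifuged. Aqueous concentration was read by UV at λmax against calibration curves. Each value averages at least six measurements.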

Data set [10] deals with T3, Aldo-keto reductase family 1 member C2 (Homo sapiens, UniProt P52895).
T3 sequence (P52895 whole entry): T2 sequence (whole entry)
The data set can be described thus: Inhibition of recombinant human AKR1C2 transfected in Escherichia coli BL21 assessed as reduction in NADP+-dependent S-tetralol oxidation incubated for 20 mins by absorbance based analysis.

Data set [11] deals with T2, Aldo-keto reductase family 1 member C2 (Homo sapiens). The data set can be described thus: Inhibition of recombinant human AKR1C2 transfected in Escherichia coli BL21 (DE) assessed as reduction in NADPH production at 50 uM using S-tetralol as substrate by fluorescence based analysis relative to control. The method, boiled down: as §2
The nature of data set [12]: Inhibition of androstenedione induced testosterone production in human 22Rv1 cells expressing AKR1C3 assessed as reduction in testosterone level to 0.5 uM pretreated for 1 hr followed by androstenedione addition and measured after 24 hrs by ELISA relative to control. It is filed as functional, CWR22R. The note with it: time 25 hrs. Put shortly:
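22RV1 cells seeded at 30,000/well in medium with 10% charcoal-stripped serum and left 24 h. Inhibitor added 1 h before 30 nM androstenedione, then 24 h more. Supernatant (1:2) assayed for testosterone by ELISA read at 405 nm against a standard curve. Mean of three experiments, each in triplicate.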
On the technique in general: In an ELISA, binding on a coated surface is turned into a signal by an enzyme label.

Data set [13] in a line: Ionization constant, pKa of the compound by potentiometric titration method. It is filed as physicochemical. The method, boiled down: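 pKa was measured by potentiometric titration on a Sirius T3 in MDM cosolvent (20% acetonitrile, 20% dioxane, 20% methanol), with added percentages varied.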
Data set [14] deals with T2, Aldo-keto reductase family 1 member C2 (Homo sapiens). The data set can be described thus: Inhibition of recombinant human AKR1C2 transfected in Escherichia coli BL21 (DE) assessed as reduction in NADPH production at 20 uM using S-tetralol as substrate by fluorescence based analysis relative to control. Put shortly: as §2

Usually inhibition stands for the share of the control response that was lost under treatment. One may read the solubility as the dissolved amount per volume that the medium holds. As a reminder, the IC50 is the concentration needed to halve the response being measured. On to `COc1ccc(Cn2nnc(O)c2C(=O)Nc2cccc(Oc3ccccc3)c2)cc1`, for which the inhibition entry with CWR22R [1] was “Active”. Moreover, the Activity is listed as greater than 20% in the data set on CWR22R [2] and 50% in the data set with CWR22R [6]. Further, the solubility at 24 h in data set [3] was less than 1 µM. The IC50 was determined as 110 nM in data set [4] and 65 µM with CWR22R [7]. Further, in data set [5], the inhibition was 72.8%.

In the case of `COc1ccc(Cn2nnc(O)c2C(=O)Nc2ccc(Oc3ccccc3)cc2)cc1`, the solubility at 24 h in data set [3] is less than 1 µM. Also, the IC50 in [4] turned out to be 270 nM; in the data set with CWR22R [7] it was 58.2 µM. Further, in [5], the inhibition worked out at 57.8%.

Usually logD stands for lipophilicity at a set pH, counting ionised and neutral species. A higher logD goes with a more lipophilic compound. The compound `COc1ccc(Cn2nnc(O)c2C(=O)Nc2ccc3c(c2)ncn3-c2ccccc2)cc1` registered a solubility at 24 h in data set [3] of 1.25 µM (≈ 0.551 µg/mL). The Activity with CWR22R [8] amounted to 36.88%. The compound also showed a logD at 4 h in data set [9] of 2.19. The IC50 was 1630 nM in data set [4] and greater than 100 µM with CWR22R [7].

Consider `COc1ccc(Cn2nnc(O)c2C(=O)Nc2cccc(C(F)(F)F)c2)cc1`, for which, in data set [3], the concentration in solution (solubility at 24 h) was 21.2 µM (≈ 8.32 µg/mL). The logD at 4 h in data set [9] stood at 1.1. Also, the inhibition in data set [5] was 59.9%.

Compound `COc1ccc(Cn2nnc(O)c2C(=O)Nc2cc(C(F)(F)F)cc(C(F)(F)F)c2)cc1` returned a solubility at 24 h in data set [3] of 6.91 µM (≈ 3.18 µg/mL). The compound further returned a logD at 4 h in [9] of 2.47. The IC50 in data set [4] turned out to be 400 nM; in the data set with CWR22R [7], 33.8 µM. In data set [5], the inhibition was found to be 33.6%.

Turning to `COc1ccc2[nH]c(C(=O)N3CCC(CC(C)(C)O)CC3)cc2c1` [ASP-9521], the half-inhibitory concentration (IC50) in data set [10] is greater than 20 µM.

For `COc1ccc(Cn2nnc(O)c2C(=O)Nc2cccc(-c3ccc(OC)cc3)c2)cc1`, the solubility at 24 h in data set [3] is less than 1 µM. The compound further showed a logD at 4 h in [9] of 2.59. Besides, the results for the IC50 (in data set [4]; in the data set with CWR22R [7]) were 220 nM and 50.1 µM, respectively. Besides, the inhibition in data set [11] is 31.6%.

On to `COc1ccc(Cn2nnc(O)c2C(=O)Nc2cccc(-c3ccccc3)c2)cc1`, for which the inhibition entry in the data set with CWR22R [1] is “Active”. The results for the Activity in the data set with CWR22R [2] and in the data set with CWR22R [6] were greater than 20% and 30%, respectively. The compound also gave a solubility at 24 h in data set [3] of less than 1 µM. In data set [9], the logD at 4 h was 2.3. The IC50 amounted to 69 nM in data set [4] and 52.1 µM in the data set with CWR22R [7]. Besides, the inhibition in data set [5] came to 30.5%. Moreover, the inhibition at 0.5 µM in data set [12] is 20%.

The term pKa denotes the negative logarithm of the acid dissociation constant. Read a high pKa as a group that holds its proton tightly. With `COc1ccc(Cc2onc(O)c2C(=O)Nc2cccc(-c3ccccc3)c2)cc1`, in [3], the concentration in solution (solubility at 24 h) was 10.8 µM (≈ 4.3 µg/mL). The compound also gave a logD at 4 h in data set [9] of 2.16. For the same compound, the IC50 worked out at 190 nM in data set [4] and 54.8 µM in the data set with CWR22R [7]. Besides, the inhibition in data set [5] came to 7.32%. In data set [13], this compound gave a pKa of 4.5.

In the case of `COc1ccc(Cn2nnc(O)c2C(=O)Nc2cccc(-c3ccc(O)cc3)c2)cc1`, the concentration in solution in [3] (solubility at 24 h) was 2.05 µM (≈ 0.854 µg/mL). Besides, the logD at 4 h in data set [9] was found to be 2.19. Besides, the IC50 in data set [4] came to 310 nM; in the data set on CWR22R [7], 67.5 µM. The inhibition in data set [5] was 37.9%.

`COc1ccc(Cn2nnc(O)c2C(=O)Nc2ccc(-c3ccccc3)cc2)cc1` showed a solubility at 24 h in data set [3] of less than 1 µM. For the same compound, in [9], the logD at 4 h turned out to be 2.19. In addition, the results for the IC50 (in data set [4]; with CWR22R [7]) were 470 nM and 57.9 µM, respectively. Also, in [14], the inhibition was 30%.

`COc1ccc(Cn2nnc(O)c2C(=O)Nc2cccc(-c3cccc(O)c3)c2)cc1` gave a solubility at 24 h in data set [3] of 40.3 µM (≈ 16.8 µg/mL). For the same compound, the logD at 4 h in data set [9] is 2.25. In addition, the 50% inhibitory concentration (IC50) was 210 nM in data set [4] and 75.7 µM with CWR22R [7]. Moreover, in data set [5], the inhibition came to 38.5%. Further, the pKa in data set [13] amounted to 4.9.

In turn, `COc1ccc(Cn2nnc(O)c2C(=O)Nc2cccc(-c3cccc(OC)c3)c2)cc1` had a solubility at 24 h in data set [3] of less than 1 µM. The compound also showed a logD at 4 h in [9] of 2.5. Besides, the IC50 in data set [4] stood at 260 nM; in the data set with CWR22R [7] it was 59 µM. The inhibition in [5] is 45.3%.

(Values after ChEMBL document CHEMBL5120830, “New aldo-keto reductase 1C3 (AKR1C3) inhibitors based on the hydroxytriazole scaffold” (Eur J Med Chem, 2022).)
